96 compounds from ChEMBL document CHEMBL4513216, “Probing the Open Global Health Chemical Diversity Library for Multistage-Active Starting Points for Next-Generation Antimalarials” (ACS Infect Dis, 2020) can be followed below.

A short description of this data set: Toxicity liver stage against HepG2, at 10uM. It counts as cell-based. Further details: test concentration 10 uM, cell line HepG2-A16-CD81EGFP. Particulars: human, HepG2-A16-CD81EGFP cells; read-out: INHIBITION
A digest of the protocol:
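Uninfected HepG2-A16-CD81EGFP cells, 3 × 10^3 per well, 1536-well, plated on prespotted compound at 10 μM final, parasite-free screening media added to match infected plates; puromycin 10 μM positive, DMSO 0.5% negative; run in parallel with 48 h PbLuc assay at 37 °C, 5% CO2; viability by CellTiter-Glo luminescence, normalized to controls.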
`COCc1ccc(C(=O)N2CCCN(Cc3ccc(F)cc3)CC2)s1`: the cytotoxicity at 10 µM is -1.78%.

On to `CCn1c(=NC(=O)CSCC(=O)Nc2nccs2)sc2ccccc21`, for which the cytotoxicity at 10 µM is -2.17%.

As for `COCCNC(=O)c1cnc(C)nc1C`, the cytotoxicity at 10 µM worked out at 24.5%.

In the case of `Cc1nnc2n1CC(CNc1ncnc3ccccc13)CC2` (stereo unspecified), the cytotoxicity at 10 µM was -40%.

With `O=C(O)Cc1cn2cc(C(F)(F)F)ccc2n1`, the cytotoxicity at 10 µM came to 11.4%.

`O=C(NCC(F)(F)F)C1CSCN1S(=O)(=O)c1cccc(F)c1` (stereo unspecified): the cytotoxicity at 10 µM came out at 18.7%.

Consider `O=C(NC1CC1)C1CN(c2nc3ccccc3s2)CCN1` (stereo unspecified), for which the cytotoxicity at 10 µM was -49.4%.

On to `O=C(C1CCCC1)N1CCC(C(O)c2ccc(F)cc2)CC1` (stereo unspecified), for which the cytotoxicity at 10 µM is 8.54%.

`CCN1CCN(c2ccc(CNC(=O)c3sccc3C)cn2)CC1`: the cytotoxicity at 10 µM is -17.8%.

With `O=C1Nc2ccccc2CC12CCCN2Cc1ccccn1` (stereo unspecified), the cytotoxicity at 10 µM was -17.1%.

Consider `COCCN1C[C@@H]2OCCN(c3ccnc(N(C)C)n3)[C@@H]2C1`, for which the cytotoxicity at 10 µM is -118%.

Regarding `CC(C)[C@H](NC(=O)c1cccc(CCC(C)(C)O)c1)C(N)=O`, the cytotoxicity at 10 µM was -0.471%.

`CCC(=O)N1CCN(C(=O)c2ccc(OC)o2)[C@H]2CS(=O)(=O)C[C@H]21`: the cytotoxicity at 10 µM came to 0.224%.

Consider `CCN(CC)C(=O)C1CCN(C(=O)Nc2cccnc2OC)CC1`, for which the cytotoxicity at 10 µM is 19%.

For `Cc1ocnc1C(=O)N(Cc1cccnc1)C[C@@H]1CCC(=O)N1`, the cytotoxicity at 10 µM was determined as 8.83%.

As to `CC(C)Oc1ncccc1CNC(=O)C1CCCN(C(=O)C2CC2)C1` (stereo unspecified), the cytotoxicity at 10 µM is -8.57%.

As to `Cc1cc(C(=O)N2CC[C@H](N3CCOCC3)[C@H](CCCO)C2)c(C)n1C`, the cytotoxicity at 10 µM was -138%.

On to `COc1ccccc1OC1(C(=O)O)CCN(c2nccnc2OC)CC1`, for which the cytotoxicity at 10 µM was -6.25%.

Turning to `Fc1cccc(C2(CNC3CCOC4(CCOCC4)C3)CCOCC2)c1` (stereo unspecified), the cytotoxicity at 10 µM was 0.616%.

On to `Cc1ccc(C(=O)N2C[C@@H]3COC[C@]3(COc3cccnc3)C2)cn1`, for which the cytotoxicity at 10 µM is -3.91%.

As for `Cc1nn(C)c(N(C)C)c1CNCC(O)COc1cccc(F)c1` (stereo unspecified), the cytotoxicity at 10 µM is 6.2%.

As to `COCCN1CCC(NCc2cccc(F)c2)C1` (stereo unspecified), the cytotoxicity at 10 µM was -8.85%.

For the compound `CCc1cnc(CNc2ccc(C(=O)NCc3ccco3)cc2C)o1`, the cytotoxicity at 10 µM was -0.375%.

As to `CCS(=O)(=O)N1CCCC(n2nnn(-c3ccccc3)c2=O)C1` (stereo unspecified), the cytotoxicity at 10 µM was found to be 2.65%.

For the compound `CC(=O)N1CCc2[nH]cnc2C12CCN(C(=O)Cc1cccs1)CC2`, the cytotoxicity at 10 µM came out at 7.2%.

With `c1cc(CN2CCC(c3nnc4n3CCCCC4)CC2)c2nonc2c1`, the cytotoxicity at 10 µM is -1.08%.

Take `c1ccc2sc(N3CCOC(Cn4cccn4)C3)nc2c1` (stereo unspecified): the cytotoxicity at 10 µM was -12.8%.

In the case of `COCCCN1C(=O)CC[C@H]2CN(c3cc(C(N)=O)ccn3)CC[C@H]21`, the cytotoxicity at 10 µM is 4.12%.

Consider `Cc1ccc(C2CCCN2S(=O)(=O)N(C)Cc2cnn(C)c2)o1` (stereo unspecified), for which the cytotoxicity at 10 µM came to 15.8%.

In the case of `CC(=O)N1CCCN(CCn2nc3ccccn3c2=O)CC1`, the cytotoxicity at 10 µM was -137%.

For the compound `Cc1cc(C(=O)NC(C)C(=O)Nc2cc(F)ccc2C)nc(C)n1` (stereo unspecified), the cytotoxicity at 10 µM was -3.71%.

Consider `CC1CCC(n2cc3nc(N)[nH]cc-3c2=O)CC1` (stereo unspecified), for which the cytotoxicity at 10 µM is -0.0237%.

`COc1ccc(OC)c(C(C)Nc2ncnc3c2NC(=O)CN3)c1` (stereo unspecified): the cytotoxicity at 10 µM was 10.6%.

On to `Cc1nc(C)n(CC2CCCN2c2ncnc3sc(C)c(C)c23)n1` (stereo unspecified), for which the cytotoxicity at 10 µM was 21.4%.

For the compound `CCc1nnc(CN(C)c2nccc(N3CCCC(O)C3)n2)o1` (stereo unspecified), the cytotoxicity at 10 µM is -4.68%.

In the case of `CC(NC(=O)NCCCN(C)S(C)(=O)=O)c1ccc(Cl)cc1` (stereo unspecified), the cytotoxicity at 10 µM is -2.24%.

Consider `CNC(=O)CN1CC[C@H]2CN(C(=O)c3ccccc3F)C[C@H]2C1`, for which the cytotoxicity at 10 µM was -1.34%.

For `Cc1n[nH]c2ncc(CNC3CCCN(c4ncccn4)C3)cc12` (stereo unspecified), the cytotoxicity at 10 µM was found to be 23.6%.

Take `CC(C)(CNc1cccc(Cl)c1)NC(=O)C1CCCN(CC(N)=O)C1` (stereo unspecified): the cytotoxicity at 10 µM was -1.46%.

In the case of `CN(C)[C@@H]1CN(C(=O)c2ccc3ccccc3n2)C[C@H]1O`, the cytotoxicity at 10 µM is -22.5%.

As for `CC(NC(=O)CN1CCN(Cc2ccc(Br)s2)CC1)c1ccccc1` (stereo unspecified), the cytotoxicity at 10 µM worked out at 8.44%.

Turning to `COCCN(Cc1ccc(C)o1)C(=O)Nc1ncc(C)s1`, the cytotoxicity at 10 µM was determined as 10%.

As for `O=C1NCCC12CN(CC1CC1)CC21CCNCC1` (stereo unspecified), the cytotoxicity at 10 µM was -5.31%.

For `CC1CN(C(=O)NCCn2ccnc2)CCO1` (stereo unspecified), the cytotoxicity at 10 µM is -49.5%.

As for `CC(=O)N1CCCC2(C1)CN(C(=O)c1ccncc1)CCO2` (stereo unspecified), the cytotoxicity at 10 µM is -78.7%.

Regarding `Cc1nc2ccccc2n1Cc1cc(C(=O)N(C)C2CCOCC2)no1`, the cytotoxicity at 10 µM was 25.7%.

Turning to `Cc1csc2c(N3CCNC(C(=O)Nc4ccc(F)cc4)C3)ncnc12` (stereo unspecified), the cytotoxicity at 10 µM was determined as 12.7%.

With `O=C1CCC2(CCN(Cc3cscn3)CC2)CN1CC1CCCO1` (stereo unspecified), the cytotoxicity at 10 µM is -5.5%.

As to `CN1CCC(c2cncc(-c3cccc(Cl)c3)n2)CC1`, the cytotoxicity at 10 µM was -20.8%.

For the compound `COc1ccccc1C(=O)N1C[C@@H]2CCCCN(CC(N)=O)[C@@H]2C1`, the cytotoxicity at 10 µM was -4.43%.

In the case of `CC1(C)OCC2(CO1)CN(C(=O)c1ccccc1Cl)C2`, the cytotoxicity at 10 µM was -4.21%.

Consider `CN1CCN(C(=O)NC2CC2)Cc2cccnc21`, for which the cytotoxicity at 10 µM was -2.96%.

On to `CCCn1c(SCC(N)=O)nnc1-c1csc2c1CCCC2`, for which the cytotoxicity at 10 µM is -1.42%.

As to `CCCn1cc(NC(=O)Nc2ccc(F)c(C(=O)NC)c2)cn1`, the cytotoxicity at 10 µM amounted to 6.98%.

Turning to `O=S(=O)(c1ccccc1)N1CCC2(CCCN2Cc2cccc(F)c2)C1` (stereo unspecified), the cytotoxicity at 10 µM is -68.4%.

Consider `CC(NC(=O)N(C)Cc1cccc(OC(F)F)c1)c1nncn1C` (stereo unspecified), for which the cytotoxicity at 10 µM was -2.69%.

In the case of `CCc1ccc2nc(C)cc(C(=O)NC3CCCCNC3=O)c2c1` (stereo unspecified), the cytotoxicity at 10 µM was -8.48%.

Regarding `O=c1cnc2ccccc2n1CCCn1ccnc1`, the cytotoxicity at 10 µM was -3.85%.

Take `Cc1nc(CN2CCCN(Cc3nc4c(F)cccc4[nH]3)CC2)no1`: the cytotoxicity at 10 µM is 0.601%.

For `O=C(CCCOc1cccc(F)c1)N1CCCC(n2cccn2)C1` (stereo unspecified), the cytotoxicity at 10 µM is -16%.

Turning to `COc1c(C2CCCN2CC(=O)Nc2ccncc2)c(C)nn1C` (stereo unspecified), the cytotoxicity at 10 µM was -12.7%.

Turning to `CN(C)C(=O)NC1COC2(CCN(Cc3ccc(Cl)c(F)c3)CC2)C1` (stereo unspecified), the cytotoxicity at 10 µM is -76.4%.

With `Cc1ccccc1OCCC(=O)N1CCC(c2nncn2C)CC1`, the cytotoxicity at 10 µM is -13.3%.

Regarding `COc1cccc(F)c1C(C)NC(=O)NCc1cnc(C)s1` (stereo unspecified), the cytotoxicity at 10 µM is -4.94%.

As to `CCC(CC)CN1CCN(CC(=O)Nc2cccc3nsnc23)CC1`, the cytotoxicity at 10 µM came out at 6.16%.

As to `CC(C)n1ccnc1C1CCCN(c2cncc(N(C)C)n2)C1` (stereo unspecified), the cytotoxicity at 10 µM was 10.1%.

For `CC(C)c1nc(CN(C)C(=O)CNS(=O)(=O)c2cccs2)no1`, the cytotoxicity at 10 µM was -16.8%.

Consider `O=C1C[C@@H]2CC[C@H](CN1)N2C(=O)Cc1ccsc1`, for which the cytotoxicity at 10 µM was 1.6%.

Turning to `O=c1ccc2c(n1Cc1ccncc1)CCN(Cc1ccoc1)CC2`, the cytotoxicity at 10 µM is -149%.

Regarding `COc1c(CNC2CCc3cc(F)ccc32)c(C)nn1C` (stereo unspecified), the cytotoxicity at 10 µM was -8.11%.

Regarding `CCC(=O)N1CCC2(CC1)CC(NC(=O)N(C)C)c1cc(C)ccc12` (stereo unspecified), the cytotoxicity at 10 µM stood at 8.39%.

As for `CC(C(=O)Nc1ncccn1)N1CCc2[nH]nc(C(F)(F)F)c2C1` (stereo unspecified), the cytotoxicity at 10 µM was -0.583%.

On to `c1cc2c(cc1CN1CCCC3(CCOC3)C1)OCO2` (stereo unspecified), for which the cytotoxicity at 10 µM turned out to be 0.447%.

For the compound `Cc1nc(C)c(C(=O)N2CCCC2(C)C(=O)NC2CCCC2)o1` (stereo unspecified), the cytotoxicity at 10 µM is 0.61%.

Take `CCOCC(=O)N1C[C@@H]2CCN(c3cnccn3)C[C@@H]2C1`: the cytotoxicity at 10 µM came out at 1.2%.

`CC(C)S(=O)(=O)CC(=O)N1CCCC(n2ccnc2)C1` (stereo unspecified): the cytotoxicity at 10 µM came to 10.2%.

Turning to `CC(C)[C@@H]1CN(Cc2ccccc2C#N)C[C@H]1C(=O)O`, the cytotoxicity at 10 µM is 6.3%.

`Cc1nn(C)c(N2CCOCC2)c1CNCc1ccc(N(C)C)nc1`: the cytotoxicity at 10 µM is -14.4%.

Turning to `O=C(Nc1cc(C(F)(F)F)c[nH]c1=O)N1CCOCC1`, the cytotoxicity at 10 µM was -3.03%.

With `Cc1csc(N2CCCN(C(=O)C(C)n3cncn3)CC2)n1` (stereo unspecified), the cytotoxicity at 10 µM is -3.6%.

For the compound `O=C(c1cnc2ccc(F)cc2c1NCc1ccco1)N1CCCCC1`, the cytotoxicity at 10 µM is 9.34%.

For `Cn1cc(N2CCC3(CCN(S(=O)(=O)C4CC4)C3)C2=O)cn1` (stereo unspecified), the cytotoxicity at 10 µM was -2.45%.

As for `Cc1ncsc1C(=O)N(Cc1ccccn1)C1CC1`, the cytotoxicity at 10 µM was -11.2%.

As for `COCC(=O)N[C@H]1C[C@@H](Cc2cc(CN3CCOCC3)on2)C1(C)C`, the cytotoxicity at 10 µM was determined as 0.66%.

For the compound `COc1ccccc1CC(C)N(C)CCS(C)(=O)=O` (stereo unspecified), the cytotoxicity at 10 µM amounted to 7.57%.

For the compound `COc1ccc2[nH]cc(C(=O)N3C[C@@H](O)[C@H](NS(C)(=O)=O)C3)c2c1`, the cytotoxicity at 10 µM is -9.26%.

As for `O=C(c1nn(-c2ccccc2F)cc1O)N1CCC2(CC1)OCCO2`, the cytotoxicity at 10 µM is -3.24%.

In the case of `N#Cc1ccc(C(=O)N2CC[C@H]3[C@H]2CCN3CC2CCOCC2)cc1`, the cytotoxicity at 10 µM is -5.19%.

With `CO[C@H]1CN(Cc2cc(F)ccc2F)CC[C@@]12CCCO2`, the cytotoxicity at 10 µM is -8.49%.

On to `COCc1nnc(NC(=O)CN2C(=O)c3ccccc3NC2C(C)C)s1` (stereo unspecified), for which the cytotoxicity at 10 µM is -4.19%.

With `CC(CCc1ccccc1)NC(=O)CNCCCN1CCOCC1` (stereo unspecified), the cytotoxicity at 10 µM was -11.1%.

For the compound `OC(COCc1ccccc1)CN1CCC(c2ccn[nH]2)CC1` (stereo unspecified), the cytotoxicity at 10 µM was -13.6%.

For `c1cnnc(N2CCCC2CNc2nc3ccccc3o2)c1` (stereo unspecified), the cytotoxicity at 10 µM was -2.96%.

As to `Cn1nccc1CNC(=O)CCn1nc(C(F)(F)F)c(Cl)c1C1CC1`, the cytotoxicity at 10 µM is -3.33%.

Consider `Oc1ccccc1N1CCN(c2ncnc3sc4c(c23)CCNC4)CC1`, for which the cytotoxicity at 10 µM stood at 4.36%.

For `O=C(NC1CC1)[C@@H]1CCO[C@@H]2CCN(CC3CCC3)C[C@@H]21`, the cytotoxicity at 10 µM is -101%.
